The values that follow come from ChEMBL document CHEMBL1154491, “Synthesis, structure, antimicrobial and antioxidant investigations of dicoumarol and related compounds” (Eur J Med Chem, 2008).

Structures are written as SMILES. In brackets after ≈: the same amount, converted by molar mass. Activity calls are given as the source filed them. No cut-off for these calls is given here.

In data set [1] the test system is Staphylococcus epidermidis. Put plainly: Antimicrobial activity against 1.6X10'-3 cfu/ml Staphylococcus epidermidis ATCC 12228 after 1 to 4 days. The format is functional. In short, it runs like this: (§1)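 Compounds were dissolved in acetone (10 mg/mL stock) and diluted with culture medium into serial dilutions. Tests used Mueller-Hinton broth with 1% Tween 20, incubated aerobically at 36 ± 1 °C for 1–4 days alongside duplicate blanks. Growth was scored by turbidimetry or by plating on agar, and MIC was recorded.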

In a further data set the test system is Mus musculus. The experiment in a line: Acute toxicity in mouse at 2 g/kg. Particulars: in vivo.
For a further data set, the system named is Staphylococcus aureus. Put plainly: Antimicrobial activity against 1.5X10'-3 cfu/ml Staphylococcus aureus ATCC 6538 after 1 to 4 days. The format is functional. The procedure, abridged: as §1
The subject of a further data set is Cutibacterium acnes. The experiment in a line: Antimicrobial activity against 1X10'-3 cfu/ml Propionibacterium acnes ATCC 11827 after 1 to 4 days. The format is functional. In short, it runs like this:
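Compounds were taken from an acetone stock (10 mg/mL), diluted in culture medium and set up as serial dilutions with duplicate blanks. After 1–4 days of incubation, bacterial growth was estimated by turbidimetry or agar plating to give the MIC.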

Data set [2] is described as follows: Antioxidant activity assessed as ABTS radical scavenging activity by TEAC method. The class given is functional. The procedure, abridged: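 The ABTS radical cation was diluted in PBS, pH 7.4, to an absorbance of 0.70 ± 0.02 at 734 nm at 37 °C. Graded dilutions of compound were added, and absorbance was read at 5, 10, 15 and 20 min after addition.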

`O=c1c(C(c2ccc([N+](=O)[O-])cc2)c2c(O)oc3ccccc3c2=O)c(O)oc2ccccc12`: the MIC turned out to be 1.3 µg/mL (≈ 2.84 µM) in data set [1], 3.7 µg/mL (≈ 8.09 µM) against Staphylococcus aureus and 0.5 µg/mL (≈ 1.09 µM) against Cutibacterium acnes. Also, the Activity entry in the data set on Mus musculus was “Non-toxic”. In addition, the outcome in data set [2] was Active.

On to `COc1ccc(C(c2c(O)c3ccccc3oc2=O)c2c(O)c3ccccc3oc2=O)cc1`, for which, in the data set on Mus musculus, the Activity result is “Non-toxic”. Moreover, in data set [2], the outcome was Active.

In the case of `O=c1c(C(c2ccc(C(c3c(O)oc4ccccc4c3=O)c3c(O)oc4ccccc4c3=O)cc2)c2c(O)oc3ccccc3c2=O)c(O)oc2ccccc12`, the Activity result in the data set on Mus musculus is “Non-toxic”. Besides, the outcome in data set [2] was Active.

For `O=c1oc2ccccc2c(O)c1C(c1cccc(O)c1O)c1c(O)c2ccccc2oc1=O`, the MIC in data set [1] worked out at 1.9 µg/mL (≈ 4.28 µM); in the data set on Staphylococcus aureus, 6.5 µg/mL (≈ 14.6 µM); in the data set on Cutibacterium acnes it was 0.5 µg/mL (≈ 1.13 µM). Also, the Activity result with Mus musculus was “Non-toxic”. Moreover, the result in data set [2] was Active.

Turning to `O=c1c(C(c2ccccc2)c2c(O)oc3ccccc3c2=O)c(O)oc2ccccc12`, in data set [2], the outcome was Active.

On to `Cc1ccc(C(c2c(O)c3ccccc3oc2=O)c2c(O)c3ccccc3oc2=O)cc1`, for which, in the data set on Mus musculus, the Activity result is recorded as “Non-toxic”. Besides, the outcome in data set [2] was Active.

On to `O=c1oc2ccccc2c(O)c1C(c1cc([N+](=O)[O-])ccc1O)c1c(O)c2ccccc2oc1=O`, for which, in data set [2], the result was Active.

In the case of `COc1cc(C(c2c(O)oc3ccccc3c2=O)c2c(O)oc3ccccc3c2=O)cc(OC)c1OC`, in data set [2], the outcome was Active.
